Measurements gathered from unrelated publications.
Protocols differ between the studies behind these lines.
Cell line: MOLM-13
Read-out: cell growth or viability

SMILES | test | setting | endpoint | value
COc1ccc2/c(=N/c3ccccc3NC(=O)N3CCOCC3)cc(-c3ccc4c(c3)OCCO4)oc2c1 | CCK-8 | 1 µM | inhibition | 3.11%
Cc1n[nH]c2ccc3nc(-c4ccc(C(=O)NCCN(C)C)cc4)c4c(c3c12)CCCC4 | – | 72 h | GI50 | 0.054 µM
CS(=O)(=O)NCCC(=O)Nc1ccccc1/N=c1\cc(-c2ccc3nc(N)oc3c2)oc2ccccc12 | CCK-8 | 1 µM | inhibition | 8.5%
CN(C)CCNC(=O)c1ccc(-c2nc3ccc4[nH]ncc4c3c3c2CCCCC3)cc1 | – | 72 h | GI50 | 0.084 µM
CCNc1nc2ccc(-c3c/c(=N\c4ccccc4NC(=O)CCN)c4ccccc4o3)cc2o1 | CCK-8 | 1 µM | inhibition | 12.2%
c1ccc(Oc2ccc(Nc3ccc4ncc(OCC5CCNCC5)nc4c3)cc2)cc1 | XTT | 7 days | EC50 | 1.4 µM
Cc1cc2c(C(=O)O)cccc2n1-c1nc2c(c(NCc3ccccc3)n1)CCCN2 | – | 72 h | IC50 | 0.4 µM
C[C@H](N)C(=O)Nc1ccccc1/N=c1\cc(-c2ccc3c(c2)OCCO3)oc2c(N)cccc12 | CCK-8 | 1 µM | inhibition | 3.7%
CN(C)CCNC(=O)c1ccc(-c2nc3ccc4[nH]ncc4c3c3c2CCCC3)cc1 | – | 72 h | GI50 | 0.1 µM
c1ccc(COc2ccc(Nc3ccc4ncc(OCC5CCNCC5)nc4c3)cc2)cc1 | XTT | 7 days | EC50 | 0.84 µM
COc1ccc2/c(=N/c3ccccc3NC(=O)[C@@H](N)C(C)(C)C)cc(-c3ccc4c(c3)OCCO4)oc2c1 | CCK-8 | 1 µM | inhibition | 2.86%
Cc1n[nH]c2ccc3nc(-c4ccc(C(=O)NCCN(C)C)cc4)c4c(c3c12)CCCCC4 | – | 72 h | GI50 | 0.187 µM
c1cc(N2CCC(N3CCOCC3)CC2)ccc1Nc1ccc2ncc(OCC3CCNCC3)nc2c1 | XTT | 7 days | EC50 | > 30 µM
Cc1n[nH]c2ccc3nc(-c4ccc(C(=O)NCCN(C)C)cc4F)c4c(c3c12)CCCCC4 | – | 72 h | GI50 | 0.15 µM
c1cc(N2CCCCC2)ccc1Nc1cc2ncc(OCC3CCNCC3)nc2cc1-c1ccc(N2CCCCC2)cc1 | XTT | 7 days | EC50 | 2.8 µM
